ChEMBL document CHEMBL4393681, “The identification of naturally occurring labdane diterpenoid calcaratarin D as a potential anti-inflammatory agent” (Eur J Med Chem, 2019)

Columns and labels:
[1] = system: RAW264.7; assay: Anti-inflammatory activity in mouse RAW264.7 cells assessed as inhibition of LPS-induced TNFalpha production at 0.1 uM pretreated for 1 hr followed by LPS stimulation and measured after 18 hrs by ELISA relative to control; type: functional; design: scale not given: the % may be the effect or the level left
Outline: (§1)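 DMSO stocks (100 mM) were tested at 0.1, 1, 5 and 20 µM on LPS-stimulated RAW264.7 cells, with dexamethasone 1 µM as positive control. Secreted TNF-α or IL-6 was normalized to the percentage of viable LPS-stimulated cells at each concentration. Mean of three separate experiments, each in triplicate.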

[2] = Cytotoxicity against mouse RAW264.7 cells assessed as cell viability at 5 uM incubated for 18 hrs by celltiter-glo luminescent assay relative to control; type: cell-based; settings: read-out: Activity
Outline: (§2)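 Non-stimulated RAW264.7 cells were exposed to 0.1, 1, 5 and 20 µM compound from 100 mM DMSO stocks. Percent viability is the mean of three separate experiments with triplicate samples.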

[3] = system: RAW264.7; assay: Anti-inflammatory activity in mouse RAW264.7 cells assessed as inhibition of LPS-induced IL-6 production at 20 uM pretreated for 1 hr followed by LPS stimulation and measured after 18 hrs by ELISA relative to control; type: functional; design: scale not given: the % may be the effect or the level left; outline: as §1
[4] = system: RAW264.7; assay: Anti-inflammatory activity in mouse RAW264.7 cells assessed as inhibition of LPS-induced IL-6 production at 1 uM pretreated for 1 hr followed by LPS stimulation and measured after 18 hrs by ELISA relative to control; type: functional; design: scale not given: the % may be the effect or the level left; outline: as §1
[5] = system: RAW264.7; assay: Anti-inflammatory activity in mouse RAW264.7 cells assessed as inhibition of LPS-induced TNFalpha production at 20 uM pretreated for 1 hr followed by LPS stimulation and measured after 18 hrs by ELISA relative to control; type: functional; design: scale not given: the % may be the effect or the level left; outline: as §1
[6] = system: RAW264.7; assay: Anti-inflammatory activity in mouse RAW264.7 cells assessed as inhibition of LPS-induced IL-6 production at 5 uM pretreated for 1 hr followed by LPS stimulation and measured after 18 hrs by ELISA relative to control; type: functional; design: scale not given: the % may be the effect or the level left; outline: as §1
[7] = system: RAW264.7; assay: Anti-inflammatory activity in mouse RAW264.7 cells assessed as inhibition of LPS-induced TNFalpha production at 5 uM pretreated for 1 hr followed by LPS stimulation and measured after 18 hrs by ELISA relative to control; type: functional; design: scale not given: the % may be the effect or the level left; outline: as §1
[8] = Cytotoxicity against mouse RAW264.7 cells assessed as cell viability at 20 uM incubated for 18 hrs by celltiter-glo luminescent assay relative to control; type: cell-based; settings: read-out: Activity; outline: as §2
[9] = system: RAW264.7; assay: Anti-inflammatory activity in mouse RAW264.7 cells assessed as inhibition of LPS-induced TNFalpha production at 1 uM pretreated for 1 hr followed by LPS stimulation and measured after 18 hrs by ELISA relative to control; type: functional; design: scale not given: the % may be the effect or the level left; outline: as §1
[10] = Cytotoxicity against mouse RAW264.7 cells assessed as cell viability at 1 uM incubated for 18 hrs by celltiter-glo luminescent assay relative to control; type: cell-based; settings: read-out: Activity; outline: as §2
[11] = Cytotoxicity against mouse RAW264.7 cells assessed as cell viability at 0.1 uM incubated for 18 hrs by celltiter-glo luminescent assay relative to control; type: cell-based; settings: read-out: Activity; outline: as §2
[12] = system: RAW264.7; assay: Anti-inflammatory activity in mouse RAW264.7 cells assessed as inhibition of LPS-induced IL-6 production at 0.1 uM pretreated for 1 hr followed by LPS stimulation and measured after 18 hrs by ELISA relative to control; type: functional; design: scale not given: the % may be the effect or the level left; outline: as §1

Compound | Activity [1] | viability at 18 h, 5 µM [2] | Activity [3] | Activity [4] | Activity [5] | Activity [6] | Activity [7] | viability at 18 h, 20 µM [8] | Activity [9] | viability at 18 h, 1 µM [10] | viability at 18 h, 0.1 µM [11] | Activity [12]
C=C1CC[C@H]2C(C)(C)CCC[C@]2(C)[C@H]1C[C@@H](O)C1=CCOC1=O [CURCUCOMOSIN C] | 112% | 108% | 47.1% | 84% | 33.4% | 75.6% | 79.3% | 91.9% | 101.5% | 111% | 109% | 100.6%
C=C1CC[C@H]2C(C)(C)CCC[C@]2(C)[C@H]1C/C=C(\CCO)C(=O)O | 104.7% | 96.6% | 63.5% | 88.3% | 50.2% | 79.9% | 60.7% | 87.6% | 80.7% | 99.2% | 102% | 106%
CC1(C)CCC[C@@]2(C)[C@H]1CC[C@]1(CO1)[C@@H]2C/C=C1\CCOC1=O | 100.3% | 95.1% | 63.9% | 92.3% | 33.1% | 81.4% | 55.6% | 85.7% | 88.3% | 97.6% | 97.8% | 102.3%
C=C1CC[C@H]2C(C)(C)CCC[C@]2(C)[C@H]1CC=O | 104% | 101% | 72.8% | 95% | 48.5% | 93% | 73.7% | 91.9% | 91.7% | 101% | 100% | 100%
C=C1CC[C@H]2C(C)(C)CCC[C@]2(C)[C@H]1C[C@H](O)[C@H]1C(=O)OC[C@H]1O | 111.1% | 107% | 71.8% | 101.7% | 86.8% | 104.3% | 109.5% | 98.3% | 108.6% | 106% | 108% | 104.6%
C=C1CC[C@H]2C(C)(C)CCC[C@]2(C)[C@H]1C/C=C1/CCOC1=O | 99.8% | 95.4% | 64.8% | 94.1% | 48% | 85.6% | 69.9% | 85% | 81.8% | 101% | 103% | 101.5%
CC1(C)CCC[C@]2(C)[C@H]3CC(=O)O[C@]3(C)CC[C@@H]12 | 104.8% | 97.2% | 89.7% | 100.3% | 63.9% | 93.8% | 79.9% | 95.9% | 101% | 96.6% | 99.3% | 94.6%
C=C1CC[C@H]2C(C)(C)CCC[C@]2(C)[C@H]1C/C=C1\CCOC1=O | 104.4% | 102% | 76.3% | 93.9% | 52.6% | 83.9% | 73.1% | 100% | 94.6% | 107% | 103% | 103%
C=C1CC[C@H]2C(C)(C)CCC[C@]2(C)[C@H]1C/C=C1\CC(OC)OC1=O (stereo partly specified) | 104.7% | 101% | 59.9% | 79.1% | 27.5% | 70% | 44.7% | 100% | 77.7% | 102% | 102% | 101%
CC1(C)CCC[C@@]2(C)[C@H]1CC[C@@]1(CO1)[C@@H]2C/C=C1\CCOC1=O | 114.8% | 90.9% | 22.3% | 79.7% | 20.5% | 35.2% | 48.4% | 80.4% | 88.6% | 97% | 101% | 101.6%
C=C1CC[C@H]2C(C)(C)CCC[C@]2(C)[C@H]1C/C=C1\C=COC1=O | 94.1% | 90.8% | 61.5% | 99.6% | 26.6% | 85.9% | 53.6% | 82.6% | 84.6% | 97.7% | 102% | 99%
C=C1CC[C@H]2C(C)(C)CCC[C@]2(C)[C@H]1/C=C/C1=CCOC1=O [VILLOSIN] | 80.4% | 103% | 170.1% | 87.6% | 133.5% | 101.5% | 74.6% | 59% | 86.6% | 105% | 104% | 98.4%
C=C1CC[C@H]2C(C)(C)CCC[C@]2(C)[C@H]1C/C=C1\CC(O)OC1=O (stereo partly specified) | 100.2% | 86.3% | 59.4% | 82.4% | 71.1% | 64% | 81.9% | 79% | 89.6% | 92.7% | 102% | 99.1%
